Several values for one entry are separate records, joined by “and”; a condition that tells them apart may be missing. Identical values can stand only once.
System: HEK-293T
Test: Multiplex assay against HEK293T;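 as to Population Tubulin-Different-Phenotype (%): share of the cells with healthy nuclei that show this phenotype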
Type: toxicity, cell-based
Conditions: human
Outline: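 Live cells were stained at seeding with Hoechst33342, BioTracker Green Microtubule Cytoskeleton Dye, MitoTracker Red and Annexin V Alexa Fluor 680, then imaged on a CQ1 microscope at 37°C and 5% CO2 after compound addition. CellPathfinder machine-learning gating split cells into Hoechst high-intensity objects or normal cells. Normal cells were split into healthy, pyknosed or fragmented nuclei, and pyknosed cells into mitotic or apoptotic. Tubulin, mitochondrial-mass and membrane-permeability phenotypes are per cents of healthy-nucleus cells.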

[1] = 12 h, 1 µM, compound concentration 1 uM, replicate 1
[2] = 12 h, 1 µM, compound concentration 1 uM, replicate 2
[3] = 12 h, 10 µM, compound concentration 10 uM, replicate 1
[4] = 12 h, 10 µM, compound concentration 10 uM, replicate 2
[5] = 24 h, 1 µM, compound concentration 1 uM, replicate 1
[6] = 24 h, 1 µM, compound concentration 1 uM, replicate 2
[7] = 24 h, 10 µM, compound concentration 10 uM, replicate 1
[8] = 24 h, 10 µM, compound concentration 10 uM, replicate 2

CC[C@@]1(O)C(=O)OCc2c1cc1n(c2=O)Cc2cc3ccccc3nc2-1 [CAMPTOTHECIN]
Population Apoptotic (%) [1]: 13% and 29% and 33%
Population Healthy Nuclei (%) [1]: 67% and 60% and 69%
Population Membrane Permeable-Phenotype (%) [1]: 5% and 3%
Population Mitochondria Different-Phenotype (%) [1]: 5% and 3%
Population Mitotic Cells (%) [1]: 86% and 70% and 66%
Population Normal (%) [1]: 94% and 66% and 79%
Population Tubulin-Different-Phenotype (%) [1]: 5% and 0% and 2%
Total Cell Count [1]: 915 and 710 and 886
Population Healthy Nuclei (%) [2]: 94% and 77% and 79%
Population Membrane Permeable-Phenotype (%) [2]: 2% and 1%
Population Mitochondria Different-Phenotype (%) [2]: 19% and 9%
Population Mitotic Cells (%) [2]: 87% and 81% and 50%
Population Normal (%) [2]: 98% and 95% and 96%
Population Pyknosed Nuclei (%) [2]: 2% and 1% and 0%
Total Cell Count [2]: 1821 and 1627 and 1427
Population Apoptotic (%) [3]: 16%
Population Fragmented Nuclei (%) [3]: 15%
Population Healthy Nuclei (%) [3]: 57%
Population Hoechst High Intensity Objects (%) [3]: 13%
Population Membrane Permeable-Phenotype (%) [3]: 3%
Population Mitochondria Different-Phenotype (%) [3]: 2%
Population Mitotic Cells (%) [3]: 83%
Population Normal (%) [3]: 86%
Population Pyknosed Nuclei (%) [3]: 26%
Population Tubulin-Different-Phenotype (%) [3]: 2%
Total Cell Count [3]: 665
Population Apoptotic (%) [4]: 20%
Population Fragmented Nuclei (%) [4]: 3%
Population Healthy Nuclei (%) [4]: 93%
Population Hoechst High Intensity Objects (%) [4]: 2%
Population Membrane Permeable-Phenotype (%) [4]: 2%
Population Mitochondria Different-Phenotype (%) [4]: 14%
Population Mitotic Cells (%) [4]: 80%
Population Normal (%) [4]: 97%
Population Pyknosed Nuclei (%) [4]: 3%
Population Tubulin-Different-Phenotype (%) [4]: 9%
Total Cell Count [4]: 1781
Population Apoptotic (%) [5]: 26% and 33% and 22%
Population Healthy Nuclei (%) [5]: 68% and 76% and 85%
Population Membrane Permeable-Phenotype (%) [5]: 7% and 5% and 4%
Population Mitochondria Different-Phenotype (%) [5]: 3% and 4% and 5%
Population Mitotic Cells (%) [5]: 73% and 66% and 77%
Population Normal (%) [5]: 69% and 81% and 96%
Population Pyknosed Nuclei (%) [5]: 5% and 2% and 10%
Population Tubulin-Different-Phenotype (%) [5]: 5% and 6%
Total Cell Count [5]: 653 and 837 and 854
Population Fragmented Nuclei (%) [6]: 18% and 8%
Population Healthy Nuclei (%) [6]: 81% and 78% and 90%
Population Hoechst High Intensity Objects (%) [6]: 5%
Population Membrane Permeable-Phenotype (%) [6]: 2% and 1%
Population Mitochondria Different-Phenotype (%) [6]: 6% and 8% and 7%
Population Mitotic Cells (%) [6]: 100% and 62%
Population Normal (%) [6]: 94%
Population Pyknosed Nuclei (%) [6]: 0%
Population Tubulin-Different-Phenotype (%) [6]: 8% and 13%
Total Cell Count [6]: 1448 and 1582 and 1694
Population Apoptotic (%) [7]: 23%
Population Fragmented Nuclei (%) [7]: 11%
Population Healthy Nuclei (%) [7]: 73%
Population Hoechst High Intensity Objects (%) [7]: 8%
Population Membrane Permeable-Phenotype (%) [7]: 4%
Population Mitochondria Different-Phenotype (%) [7]: 2%
Population Mitotic Cells (%) [7]: 76%
Population Normal (%) [7]: 92%
Population Pyknosed Nuclei (%) [7]: 15%
Population Tubulin-Different-Phenotype (%) [7]: 3%
Total Cell Count [7]: 575
Population Apoptotic (%) [8]: 44%
Population Fragmented Nuclei (%) [8]: 8%
Population Healthy Nuclei (%) [8]: 90%
Population Hoechst High Intensity Objects (%) [8]: 4%
Population Membrane Permeable-Phenotype (%) [8]: 0%
Population Mitochondria Different-Phenotype (%) [8]: 4%
Population Mitotic Cells (%) [8]: 55%
Population Normal (%) [8]: 95%
Population Pyknosed Nuclei (%) [8]: 0%
Population Tubulin-Different-Phenotype (%) [8]: 5%
Total Cell Count [8]: 1706

Reference: ChEMBL document CHEMBL4689842, “EUbOPEN Chemogenomics Library wave 1” (2021)
